Results gathered from unrelated publications.
Protocols differ between the studies behind these lines.
HLA class I histocompatibility antigen, A alpha chain: HLA class I histocompatibility antigen, A alpha chain (Homo sapiens, UniProt P04439)
Htr2c: 5-hydroxytryptamine receptor 2C (Htr2c, Mus musculus, UniProt P34968)
BACE1: Beta-secretase 1 (BACE1, Homo sapiens, UniProt P56817)

For `CC(C)C[C@H](NC(=O)[C@@H](NC(=O)[C@H](CCCCN)NC(=O)[C@H](CC(=O)O)NC(=O)[C@H](Cc1ccc(O)cc1)NC(=O)[C@H](C)NC(=O)[C@@H](N)CCCNC(=N)N)[C@@H](C)O)C(=O)N[C@@H](Cc1ccc(O)cc1)C(=O)N[C@@H](Cc1ccccc1)C(=O)O`, the IC50 was 0.015 µM (HLA class I histocompatibility antigen, A alpha chain; cell-free assay).
For `CCN(CC)C(=O)[C@@H]1C=C2c3cccc4[nH]cc(c34)C[C@H]2N(C)C1`, the EC50 was 1.58 nM (D(2) dopamine receptor (DRD2, Homo sapiens, UniProt P14416); G protein activation; agonist; BRET).
With `CCCC[C@H](NC(C)=O)C(=O)N[C@H]1CC(=O)NCCCC[C@@H](C(=O)N2CCC[C@@H]2C(=O)N[C@@H](C(=O)N2CCC[C@@H]2C(N)=O)C(C)C)NC(=O)[C@H](Cc2c[nH]c3ccccc23)NC(=O)[C@H](CCCNC(=N)N)NC(=O)[C@@H](Cc2ccccc2)NC(=O)[C@@H]2CCCN2C1=O` the EC50 was 0.407 nM (Melanocyte-stimulating hormone receptor (MC1R, Homo sapiens, UniProt Q01726); cAMP; agonist).
With `COc1cc(CCN)c(OC)cc1C#N` the EC50 was 200 nM (Htr2c; G protein activation; agonist; BRET).
For `C=CCOc1ccc(C(=O)/C=C/c2cccc(F)c2)c(OS(=O)(=O)c2ccc(OC)cc2)c1I`, the IC50 was 21.6 µM (BACE1; enzyme activity; inhibitor; fluorescence).
`CC(C)C[C@H](NC(=O)[C@@H]1CCCN1C(=O)[C@H](Cc1c[nH]c2ccccc12)NC(=O)[C@H](CC(=O)O)NC(=O)[C@H](Cc1ccc(O)cc1)NC(=O)[C@@H](NC(=O)[C@@H](N)Cc1ccc(O)cc1)C(C)C)C(=O)N[C@H](C(=O)N[C@@H](Cc1ccccc1)C(=O)O)[C@@H](C)O` has an IC50 of 21.5 µM (HLA class I histocompatibility antigen, A alpha chain; cell-free assay).
`COc1cc(CCN)c(OC)cc1Br` gave an EC50 of 4.27 nM (Htr2c; G protein activation; agonist; BRET).
`C=CCOc1ccc(C(=O)/C=C/c2ccc(OC)cc2)c(OS(C)(=O)=O)c1I` has an IC50 of 48.1 µM (BACE1; enzyme activity; inhibitor; fluorescence).
